Reference: ChEMBL document CHEMBL1139485, “Tricyclic pyrazoles. 3. Synthesis, biological evaluation, and molecular modeling of analogues of the cannabinoid antagonist 8-chloro-1-(2',4'-dichlorophenyl)-N-piperidin-1-yl-1,4,5,6-tetrahydrobenzo[6,7]cyclohepta[1,2-c]pyrazole-3-carboxamide” (J Med Chem, 2005)
Activity calls are given as the source filed them. The rule behind the calls is not given here.

Experiments:
[1] = target: Cannabinoid receptor 1 (Mus musculus, UniProt P47746); assay: Displacement of [3H]CP-55940 from CB1 receptor in CD1 mouse brain; format: tissue-based
Method in brief: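 Membranes from male CD-1 mouse brain (minus cerebellum) for CB1 or spleen for CB2, prepared in ice-cold TME buffer (50 mM Tris-HCl, 1 mM EDTA, 3.0 mM MgCl2, pH 7.4). 30–80 μg protein incubated with 0.5–1 nM [3H]CP-55,940, 1 h, 30 °C, with 5 mg/mL fatty-acid-free BSA. Nonspecific binding defined by 1 μM CP-55,940. Filtration, scintillation counting. IC50 from sigmoid fit converted to Ki. Triplicate, ≥5 experiments.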

[2] = target: Cannabinoid receptor 2 (Mus musculus, UniProt P47936); assay: Displacement of [3H]CP-55940 from CB2 receptor in CD1 mouse spleen; format: tissue-based
Method in brief: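 Membranes from male CD-1 mouse brain (minus cerebellum) for CB1 or spleen for CB2, prepared in ice-cold TME buffer (50 mM Tris-HCl, 1 mM EDTA, 3.0 mM MgCl2, pH 7.4). Filtration, scintillation counting. IC50 from sigmoid fit converted to Ki. Triplicate, ≥5 experiments.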

[3] = target: Cannabinoid receptor (Mus musculus) (UniProt P47746+P47936); assay: Selectivity for CB1 receptor over CB2 receptor in CD1 mouse; format: protein assay
[4] = tested on: Mus musculus; assay: Effect on upper gastrointestinal motility in CD1 mouse at 0.1 mg/kg, ip; format: functional, organism-based; parameters: dose 0.1 mg/kg
Method in brief: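 Male CD-1 mice (20–35 g), n = 15–20 per group. Drug in saline with 0.1% Tween-80 (12.5 mL/kg) given ip 30 min before intragastric red carmine (6 wt %/v in 0.5% methylcellulose, 0.3 mL/mouse). Mice killed 20 min later. Distance reached by the marker head expressed as % of small intestine length (pylorus to ileocaecal junction). Mean ± SEM.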

[5] = tested on: Mus musculus; assay: Reversal of 0.5 mg/kg WIN-55212-2-induced inhibitory effect on upper gastrointestinal motility in CD1 mouse at 0.1 mg/kg ip; format: functional, organism-based
Method in brief: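 Male CD-1 mice, n = 15–20 per group. Test drug 0.1 mg/kg ip given 10 min before WIN 55,212-2 (0.5 mg/kg ip), both in saline with 0.1% Tween-80. Intragastric carmine marker 20 min after agonist; mice killed 20 min later. Transit measured as % of small intestine length travelled by marker. ANOVA with Newman–Keuls test.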

[6] = tested on: Mus musculus; assay: Increase in upper gastrointestinal motility in CD1 mouse at 0.5 to 1 mg/kg, ip; format: functional; conditions: dose mg/kg 0.5-1; route intraperitoneal
Method in brief: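 Male CD-1 mice (20–35 g), n = 15–20 per group. Compound given ip in saline with 0.1% Tween-80, 30 min before intragastric red carmine marker (6% suspension in 0.5% methylcellulose, 0.3 mL/mouse). Killed 20 min later. Distance travelled by the marker head expressed as % of small-intestine length (pylorus to ileocaecal junction). Group mean ± SEM versus vehicle-treated mice, by ANOVA/Newman–Keuls.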

Sequence of Cannabinoid receptor 1 (P47746 whole entry): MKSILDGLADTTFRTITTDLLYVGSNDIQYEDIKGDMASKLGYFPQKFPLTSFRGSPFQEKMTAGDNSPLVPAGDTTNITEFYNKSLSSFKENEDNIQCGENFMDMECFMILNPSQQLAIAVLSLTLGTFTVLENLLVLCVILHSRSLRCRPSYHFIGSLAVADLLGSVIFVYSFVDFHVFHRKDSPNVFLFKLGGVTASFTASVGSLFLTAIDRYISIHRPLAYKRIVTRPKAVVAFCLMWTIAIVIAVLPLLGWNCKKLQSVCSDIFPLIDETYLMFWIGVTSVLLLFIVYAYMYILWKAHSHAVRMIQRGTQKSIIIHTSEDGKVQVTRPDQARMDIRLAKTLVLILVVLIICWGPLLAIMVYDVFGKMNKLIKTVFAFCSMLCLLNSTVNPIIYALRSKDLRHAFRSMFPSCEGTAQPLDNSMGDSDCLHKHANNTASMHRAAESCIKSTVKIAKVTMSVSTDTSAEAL
Sequence of Cannabinoid receptor (Mus musculus) (P47746 whole entry, looked up): as the sequence (P47746 whole entry) above
Sequence of Cannabinoid receptor (Mus musculus) (P47936 whole entry, looked up): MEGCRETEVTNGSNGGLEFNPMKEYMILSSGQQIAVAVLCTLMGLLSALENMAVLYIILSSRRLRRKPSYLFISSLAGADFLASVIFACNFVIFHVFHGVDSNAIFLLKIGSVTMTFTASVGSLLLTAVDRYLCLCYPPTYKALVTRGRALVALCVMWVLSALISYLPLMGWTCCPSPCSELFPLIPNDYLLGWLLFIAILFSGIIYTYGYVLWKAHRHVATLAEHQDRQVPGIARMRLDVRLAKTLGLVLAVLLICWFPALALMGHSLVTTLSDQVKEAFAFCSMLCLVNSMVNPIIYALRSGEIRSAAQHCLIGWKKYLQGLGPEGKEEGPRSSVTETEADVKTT
Sequence of Cannabinoid receptor 2 (P47936 whole entry): as the sequence (P47936 whole entry, looked up) above

| Ki [1] | Ki [2] | Ratio Ki [3] | Structure (SMILES) | Activity [4] | Activity [5] | Activity [6] [%] |
| --- | --- | --- | --- | --- | --- | --- |
| 0.0052 nM (antagonist) | 0.46 nM (antagonist) | 88.5 | Cc1ccc2c(c1)CCCc1c(C(=O)NN3CCCCC3)nn(-c3ccc(Cl)cc3Cl)c1-2 |  |  |  |
| 0.008 nM (antagonist) | 37 nM (antagonist) | 4620 | O=C(NN1CCCCC1)c1nn(-c2ccc(Cl)cc2Cl)c2c1CCCc1cc(Br)ccc1-2 |  |  |  |
| 0.00035 nM (antagonist) | 21 nM (antagonist) | 60000 | O=C(NN1CCCCC1)c1nn(-c2ccc(Cl)cc2Cl)c2c1CCCc1cc(Cl)ccc1-2 |  |  |  |
| 0.004 nM (antagonist) | 45 nM (antagonist) | 11200 | O=C(NN1CCCC1)c1nn(-c2ccc(Cl)cc2Cl)c2c1CCCc1cc(Cl)ccc1-2 |  |  |  |
| 31.2 nM (antagonist) | 26.8 nM (antagonist) | 0.86 | O=C(NN1CCCCC1)c1nn(-c2ccc(Cl)cc2Cl)c2c1CCCc1ccc(Cl)cc1-2 |  |  |  |
| 9.84 nM (antagonist) | 31.6 nM (antagonist) | 3.21 | O=C(NN1CCCCC1)c1nn(-c2ccc(Cl)cc2Cl)c2c1CCCc1c(Cl)cccc1-2 |  |  |  |

The remaining lines, values behind:

| Structure (SMILES) | Ki [1] | Ki [2] | Ratio Ki [3] | Activity [4] | Activity [5] | Activity [6] [%] |
| --- | --- | --- | --- | --- | --- | --- |
| COc1ccc(NC(=O)c2nn(-c3ccc(Cl)cc3Cl)c3c2CCCc2cc(Cl)ccc2-3)cc1 | 0.013 nM (antagonist) | 43.3 nM (antagonist) | 3300 |  |  |  |
| Cc1ccc2c(c1)CCCc1c(C(=O)NN3CCCC3)nn(-c3ccc(Cl)cc3Cl)c1-2 | 0.11 nM (antagonist) | 386 nM (antagonist) | 3510 |  |  |  |
| O=C(NC1CCCCC1)c1nn(-c2ccc(Cl)cc2Cl)c2c1CCCc1cc(Cl)ccc1-2 | 0.3 nM (antagonist) | 0.65 nM (antagonist) | 2.16 |  |  |  |
| O=C(NN1CCCCC1)c1nn(-c2ccc(Cl)cc2Cl)c2c1CCc1cc(Cl)ccc1-2 | 14.8 nM (antagonist) | 227 nM (antagonist) | 15.3 |  |  |  |
| O=C(Nc1ccc(Cl)c(Cl)c1)c1nn(-c2ccc(Cl)cc2Cl)c2c1CCCc1cc(Cl)ccc1-2 | 25.8 nM (antagonist) | > 500 nM |  |  |  |  |
| Cc1ccc(NC(=O)c2nn(-c3ccc(Cl)cc3Cl)c3c2CCCc2cc(Cl)ccc2-3)cc1 | 5.74 nM (antagonist) | 65 nM (antagonist) | 11.3 |  |  |  |
| O=C(NN1CCCCC1)c1nn(-c2ccc(Cl)cc2Cl)c2c1Cc1cc(Cl)ccc1-2 | 2050 nM (antagonist) | 0.34 nM (antagonist) | 0.000166 |  |  |  |
| O=C(NN1CCCCCC1)c1nn(-c2ccc(Cl)cc2Cl)c2c1CCCc1cc(Cl)ccc1-2 | 0.001 nM (antagonist) | 2 nM (antagonist) | 2000 | inactive | Active | 65 |
| O=C(Nc1ccc(Cl)cc1)c1nn(-c2ccc(Cl)cc2Cl)c2c1CCCc1cc(Cl)ccc1-2 | 2.5 nM (antagonist) | 79 nM (antagonist) | 31.6 |  |  |  |
| O=C(NN1CCCCC1)c1nn(-c2ccc(Cl)cc2Cl)c2c1CCCc1ccccc1-2 | 168 nM (antagonist) | 18.1 nM (antagonist) | 0.11 |  |  |  |
| O=C(Nc1ccccc1)c1nn(-c2ccc(Cl)cc2Cl)c2c1CCCc1cc(Cl)ccc1-2 | 4.35 nM (antagonist) | 1.45 nM (antagonist) | 0.33 |  |  |  |
